{"source": "ChEMBL document CHEMBL3817728", "about": "“Synthesis, Evaluation, and Mechanism Study of Novel Indole-Chalcone Derivatives Exerting Effective Antitumor Activity Through Microtubule Destabilization in Vitro and in Vivo” (J Med Chem, 2016)", "key": {"A549 [1]": {"system": "A549", "assay": "Disruption of microtubule network in human A549 cells assessed as multinucleation at 10 nM after 24 hrs by Hoechst 33342 staining-based laser scanning confocal microscopic analysis", "format": "cell-based", "outline": "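A549 cells plated in confocal dishes and incubated with compound for 24 h. Cells were then fixed and stained, and microtubule and spindle organization was imaged by laser confocal microscopy. Experiments done five times; representative results shown.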"}, "A549 [2]": {"system": "A549", "assay": "Cell cycle arrest in human A549 cells assessed as decrease in cell level at G1 phase at 1 to 10 nM after 24 to 48 hrs by propidium iodide staining-based flow cytometric analysis", "format": "functional", "outline": "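A549 cells exposed to compound for 24, 48 or 72 h, then trypsinized and harvested. DNA stained with propidium iodide and analyzed by flow cytometry. Percentage of cells in each cell-cycle phase was quantified from the DNA histograms, with sub-G1 taken as the hypodiploid peak. Performed at least three times; representative experiments shown.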"}, "A549 [3]": {"system": "A549", "assay": "Induction of apoptosis in human A549 cells assessed as early apoptotic cells at 10 nM after 24 hrs by annexin V-FITC/propidium iodide staining-based flow cytometric method (reference value: 1.07%)", "format": "functional"}, "A549 [4]": {"system": "A549", "assay": "Induction of apoptosis in human A549 cells assessed as necrotic cells at 10 nM after 24 hrs by annexin V-FITC/propidium iodide staining-based flow cytometric method (reference value: 0.03%)", "format": "functional"}, "[5]": {"assay": "Metabolic stability in Sprague-Dawley rat liver microsomes assessed as compound remaining at 180 mins in presence of NADPH regenerating system by HPLC method", "format": "ADME", "conditions": "read-out: Stability", "outline": "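Rat liver microsomes incubated with compound at 37 ℃ for indicated times in buffer containing NADPH regenerating system; residual parent determined by HPLC.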"}, "A549 [6]": {"system": "A549", "assay": "Induction of apoptosis in human A549 cells assessed as early apoptotic cells at 3 nM after 24 hrs by annexin V-FITC/propidium iodide staining-based flow cytometric method (reference value: 1.07%)", "format": "functional"}, "A549 [7]": {"system": "A549", "assay": "Disruption of mitochondrial membrane potential in human A549 cells assessed as red fluorescence intensity at 3 nM after 24 hrs by JC1 staining-based flow cytometric method (reference value: 99.2%)", "format": "functional"}, "A549 [8]": {"system": "A549", "assay": "Induction of apoptosis in human A549 cells assessed as necrotic cells at 10 nM after 48 hrs by annexin V-FITC/propidium iodide staining-based flow cytometric method (reference value: 0.01%)", "format": "functional"}, "A549 [9]": {"system": "A549", "assay": "Disruption of mitochondrial membrane potential in human A549 cells assessed as green fluorescence intensity at 10 nM after 24 hrs by JC1 staining-based flow cytometric method (reference value: 0.02%)", "format": "functional"}, "MCF7": {"system": "MCF7", "assay": "Cytotoxicity against human MCF7 cells assessed as cell viability after 48 hrs by MTT assay", "format": "functional, cell-based", "conditions": "MCF7, 48 h", "outline": "(§1)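 Cancer cell lines treated with compound for 48 h, and viability read by MTT assay. IC50 given as mean ± SD from at least three independent experiments.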"}, "Mus musculus": {"system": "Mus musculus", "assay": "Toxicity in BALB/c nude mouse xenografted with human A549 cells assessed as loss of body weight at 30 mg/kg, ip administered every other day for 1 month measured every other day post dose relative to vehicle-treated control", "format": "organism-based", "conditions": "in vivo"}, "[10]": {"assay": "Half life in Sprague-Dawley rat liver microsomes in presence of NADPH regenerating system by HPLC method", "format": "ADME", "outline": "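Compound incubated with rat liver microsomes at 37 °C in buffer containing an NADPH regenerating system, sampled over time up to 3 h. Remaining parent compound was measured by HPLC and half-life derived.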"}, "Tubulin (Sus scrofa) [11]": {"target": "T1, Tubulin (Sus scrofa) (UniProt P02554+P02550)", "T1 sequence (P02550 whole entry, looked up)": "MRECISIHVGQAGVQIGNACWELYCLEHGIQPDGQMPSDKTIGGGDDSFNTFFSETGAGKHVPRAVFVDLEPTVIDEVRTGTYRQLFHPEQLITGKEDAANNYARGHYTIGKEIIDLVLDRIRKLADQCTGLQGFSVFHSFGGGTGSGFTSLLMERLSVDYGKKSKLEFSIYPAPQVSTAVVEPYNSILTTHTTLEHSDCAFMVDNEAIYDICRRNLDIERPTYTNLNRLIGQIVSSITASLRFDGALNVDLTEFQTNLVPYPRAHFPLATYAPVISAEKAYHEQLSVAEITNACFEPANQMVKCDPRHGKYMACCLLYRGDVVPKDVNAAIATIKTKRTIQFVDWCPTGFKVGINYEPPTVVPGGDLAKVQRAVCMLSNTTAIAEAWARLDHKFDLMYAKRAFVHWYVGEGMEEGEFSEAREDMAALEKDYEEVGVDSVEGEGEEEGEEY", "T1 sequence (P02554 whole entry, looked up)": "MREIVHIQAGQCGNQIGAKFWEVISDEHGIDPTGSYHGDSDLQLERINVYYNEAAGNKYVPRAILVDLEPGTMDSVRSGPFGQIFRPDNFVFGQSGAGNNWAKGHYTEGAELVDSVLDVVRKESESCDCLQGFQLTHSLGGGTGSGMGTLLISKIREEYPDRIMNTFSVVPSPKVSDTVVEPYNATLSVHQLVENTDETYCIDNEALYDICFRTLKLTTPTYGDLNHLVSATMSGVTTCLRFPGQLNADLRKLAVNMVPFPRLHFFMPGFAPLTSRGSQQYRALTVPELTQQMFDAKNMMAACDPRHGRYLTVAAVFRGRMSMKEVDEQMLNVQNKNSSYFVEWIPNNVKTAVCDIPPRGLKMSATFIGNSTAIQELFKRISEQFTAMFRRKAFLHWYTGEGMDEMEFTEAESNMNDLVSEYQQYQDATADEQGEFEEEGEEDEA", "assay": "Inhibition of [3H]-colchicine binding to porcine brain tubulin at 5 uM relative to control", "outline": "(§2)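 Competition with [3H]colchicine at 5 μM; test agents at 5 or 1 μM. Mean ± SD of at least three independent experiments.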"}, "A549 [12]": {"system": "A549", "assay": "Antitumor activity against human A549 cells xenografted in BALB/c nude mouse assessed as tumor growth inhibition at 30 mg/kg, ip administered every other day for 1 month measured every other day post dose relative to vehicle-treated control", "format": "functional", "conditions": "read-out: TGI"}, "A549 [13]": {"system": "A549", "assay": "Induction of apoptosis in human A549 cells assessed as early apoptotic cells at 3 nM after 48 hrs by annexin V-FITC/propidium iodide staining-based flow cytometric method (reference value: 1.95%)", "format": "functional"}, "A549 [14]": {"system": "A549", "assay": "Induction of apoptosis in human A549 cells assessed as late apoptotic cells at 1 nM after 24 hrs by annexin V-FITC/propidium iodide staining-based flow cytometric method (reference value: 0.01%)", "format": "functional"}, "A549 [15]": {"system": "A549", "assay": "Induction of apoptosis in human A549 cells assessed as necrotic cells at 1 nM after 48 hrs by annexin V-FITC/propidium iodide staining-based flow cytometric method (reference value: 0.01%)", "format": "functional"}, "A549 [16]": {"system": "A549", "assay": "Induction of apoptosis in human A549 cells assessed as late apoptotic cells at 3 nM after 24 hrs by annexin V-FITC/propidium iodide staining-based flow cytometric method (reference value: 0.01%)", "format": "functional"}, "[17]": {"assay": "Cytotoxicity against human Bel7402 cells assessed as cell viability after 48 hrs by MTT assay", "format": "functional, cell-based", "conditions": "Bel-7402, 48 h", "outline": "as §1"}, "[18]": {"assay": "Selectivity ratio of IC50 for HLF to IC50 for human A549 cells", "format": "ADME, cell-based", "conditions": "HLF versus A549 cells, read-out: Ratio IC50", "outline": "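Selectivity ratio = IC50 in normal cells / IC50 in A549; IC50 values mean ± SE from dose-response curves of at least three independent experiments. HUVECs kept quiescent in endothelial cell medium with 0.5% fetal calf serum, no growth factor.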"}, "[19]": {"assay": "Metabolic stability in Sprague-Dawley rat liver microsomes assessed as compound remaining at 90 mins in presence of NADPH regenerating system by HPLC method", "format": "ADME", "conditions": "read-out: Stability", "outline": "(§3)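 Test compound incubated with rat liver microsomes at 37 ℃ in buffer containing an NADPH regenerating system for the stated time. Remaining parent compound was quantified by HPLC.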"}, "A549 [20]": {"system": "A549", "assay": "Induction of apoptosis in human A549 cells assessed as viable cells at 10 nM after 24 hrs by annexin V-FITC/propidium iodide staining-based flow cytometric method (reference value: 98.9%)", "format": "functional", "conditions": "A549, 24 h, read-out: Activity", "outline": "(§4)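 A549 cells exposed 24 h or 48 h at indicated concentrations, then trypsinized, harvested and stained with Annexin V-FITC and PI; flow cytometry quadrants scored as necrotic (upper left), late apoptotic (upper right), live (bottom left) and early apoptotic (bottom right). Five independent experiments, representative shown.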"}, "[21]": {"assay": "Metabolic stability in Sprague-Dawley rat liver microsomes assessed as compound remaining at 30 mins in presence of NADPH regenerating system by HPLC method", "format": "ADME", "conditions": "read-out: Stability", "outline": "as §3"}, "A549 [22]": {"system": "A549", "assay": "Induction of apoptosis in human A549 cells assessed as viable cells at 3 nM after 24 hrs by annexin V-FITC/propidium iodide staining-based flow cytometric method (reference value: 98.9%)", "format": "functional", "conditions": "A549, 24 h, read-out: Activity", "outline": "as §4"}, "A549 [23]": {"system": "A549", "assay": "Induction of apoptosis in human A549 cells assessed as viable cells at 1 nM after 24 hrs by annexin V-FITC/propidium iodide staining-based flow cytometric method (reference value: 98.9%)", "format": "functional", "conditions": "A549, 24 h, read-out: Activity", "outline": "as §4"}, "A549 [24]": {"system": "A549", "assay": "Induction of apoptosis in human A549 cells assessed as necrotic cells at 3 nM after 48 hrs by annexin V-FITC/propidium iodide staining-based flow cytometric method (reference value: 0.01%)", "format": "functional", "outline": "as §4"}, "Tubulin (Sus scrofa) [25]": {"target": "T1, Tubulin (Sus scrofa)", "assay": "Inhibition of [3H]-colchicine binding to porcine brain tubulin at 1 uM relative to control", "outline": "as §2"}, "A549 [26]": {"system": "A549", "assay": "Cytotoxicity against human A549 cells assessed as cell viability after 48 hrs by MTT assay", "format": "functional, cell-based", "conditions": "A549, 48 h", "outline": "as §1"}}, "note": "Calls of active or inactive are those of the source. The rule behind the calls is not given here.", "data": [{"smiles": "COc1ccc2c(/C=C(\\C)C(=O)c3cc(OC)c(OC)c(OC)c3)c[nH]c2c1", "values": [{"measurement": "Activity", "setting": "A549 [1]", "result": "Active"}, {"measurement": "Activity", "setting": "A549 [2]", "result": "Active"}, {"measurement": "Activity", "setting": "A549 [3]", "result": 25.27, "unit": "%"}, {"measurement": "Activity", "setting": "A549 [4]", "result": 2.94, "unit": "%"}, {"measurement": "remaining at 3 h", "setting": "[5]", "result": 42.4, "unit": "%"}, {"measurement": "Activity", "setting": "A549 [6]", "result": 28.6, "unit": "%"}, {"measurement": "Activity", "setting": "A549 [7]", "result": 53.9, "unit": "%"}, {"measurement": "Activity", "setting": "A549 [8]", "result": 8.38, "unit": "%"}, {"measurement": "Activity", "setting": "A549 [9]", "result": 57.2, "unit": "%"}, {"measurement": "IC50", "setting": "MCF7", "result": 6, "unit": "nM"}, {"measurement": "Activity", "setting": "Mus musculus", "result": "Non-toxic"}, {"measurement": "half-life", "setting": "[10]", "result": 2.62, "unit": "h"}, {"measurement": "inhibition", "setting": "Tubulin (Sus scrofa) [11]", "result": 96, "unit": "%"}, {"measurement": "inhibition in vivo at 30 mg/kg", "setting": "A549 [12]", "result": 66.1, "unit": "%"}, {"measurement": "Activity", "setting": "A549 [13]", "result": 26.8, "unit": "%"}, {"measurement": "Activity", "setting": "A549 [14]", "result": 2.12, "unit": "%"}, {"measurement": "Activity", "setting": "A549 [15]", "result": 1.52, "unit": "%"}, {"measurement": "Activity", "setting": "A549 [16]", "result": 3.56, "unit": "%"}, {"measurement": "IC50", "setting": "[17]", "result": 9, "unit": "nM"}, {"measurement": "selectivity ratio", "setting": "[18]", "result": 1890}, {"measurement": "remaining at 1.5 h", "setting": "[19]", "result": 73.7, "unit": "%"}, {"measurement": "viability at 0.01 µM", "setting": "A549 [20]", "result": 60.4, "unit": "%"}, {"measurement": "remaining at 0.5 h", "setting": "[21]", "result": 85.6, "unit": "%"}, {"measurement": "viability at 0.003 µM", "setting": "A549 [22]", "result": 69.7, "unit": "%"}, {"measurement": "viability at 0.001 µM", "setting": "A549 [23]", "result": 83.7, "unit": "%"}, {"measurement": "Activity", "setting": "A549 [24]", "result": 2.69, "unit": "%"}, {"measurement": "inhibition", "setting": "Tubulin (Sus scrofa) [25]", "result": 82, "unit": "%"}, {"measurement": "IC50", "setting": "A549 [26]", "result": 3, "unit": "nM"}]}]}
